Test results from article PMC3582904 (International Journal of Oncology, 2012).
Read-outs that look alike come from different tables or passages of the source. Marks after values point to notes of the source that are not given here.

Tests used:
[1] = patients with advanced non-small cell lung, breast, colon, and pancreatic cancers; diarrhea, nausea, asthenia, rash, anorexia; cited from earlier work
[2] = system: EHMES-10 cells; assay: WST-1 cell proliferation assay, EHMES-10; format: cell-based, human; conditions: read-out: IC50 against EHMES-10 cells, 72 h
In short: (§1)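 Cells at 1×10^4 per well in RPMI-1640/10% FBS were exposed for 72 h to test compound at 20 to 200 μM, with DMSO final 1.0%. Vehicle controls received matching DMSO. WST-1 reagent was then added, and absorbance was read at 450 nm against a 690 nm reference. IC50 was taken from the dose-response; means ± SD.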

[3] = system: MSTO211H cells; assay: WST-1 cell proliferation assay, MSTO211H; format: cell-based, human; conditions: read-out: IC50 against MSTO211H cells, 72 h
In short: as §1

[4] = system: EHMES-10 cells; assay: Cell cycle analysis; format: cell-based, human; conditions: 24 h; for percentage of cells in sub-G1 phase compared to control: EHMES-10, 80 μM each agent; for G1-phase population compared to control: EHMES-10, 80 μM, P<0.05
In short: (§2)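 Cells grown in RPMI-1640 with 10% FBS at 37°C and 5% CO2 were exposed to 80 μM MEK inhibitor, 80 μM PI3K inhibitor or both for 24 h (DMSO final 1.0%). They were then trypsinized, and nuclei were stained with propidium iodide (CycleTest Plus kit). Phase profiles came from FACScan flow cytometry. Three independent runs; means ± SD, ANOVA with Dunnett's test.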

[5] = system: MSTO211H cells; assay: Cell cycle analysis; format: cell-based, human; conditions: 24 h; for percentage of cells in sub-G1 phase compared to control: 80 μM each agent; for G1-phase population compared to control: 80 μM, P<0.05
In short: as §2

[6] = system: EHMES-10 cells; assay: DNA fragmentation assay; format: cell-based, human; conditions: EHMES-10, single agent, 24 h, dose-dependent
In short: (§3)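 Apoptosis was scored after 24 h exposure to either MEK or PI3K inhibitor or their combination, in RPMI-1640/10% FBS with DMSO final 1.0%. Cytoplasmic histone-associated DNA fragments were quantified with the Cell Death Detection ELISA kit. Means ± SD, ANOVA with Dunnett's test.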

[7] = system: MSTO211H cells; assay: DNA fragmentation assay; format: cell-based, human; conditions: single agent, 24 h, dose-dependent
In short: as §3

[8] = system: EHMES-10 cells; assay: Western blot analysis of cultured EHMES-10 cells; format: cell-based, human; conditions: EHMES-10, 80 μM, 24 h
In short: (§4)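 Cultured cells received 80 μM MEK inhibitor and/or 80 μM PI3K inhibitor for 24 h. Lysates were cleared at 15,000 × g, 15 min, 4°C, resolved on 7.5–15% gels, transferred to nitrocellulose and immunoblotted; three independent experiments.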

[9] = system: MSTO211H cells; assay: Western blot analysis of cultured MSTO211H cells; format: cell-based, human; conditions: 80 μM, 24 h
In short: as §4

[10] = system: EHMES-10 cells; assay: Orthotopic implantation model, EHMES-10 cells in SCID mice; format: in vivo; conditions: for survival time compared to control group: P<0.01; for Pleural effusion Incidence / Thoracic tumor Incidence: day 30; for Pleural effusion Volume / Thoracic tumor Weight: day 30, median (range)
In short: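 Male SCID mice aged 6–8 weeks received 3×10^6 EHMES-10 cells in PBS into the thoracic cavity. On day 7 they were randomized, […], to vehicle (40% DMSO in PBS), MEK inhibitor (20, 30, 40 mg/kg), PI3K inhibitor (12.5, 25, 50 mg/kg) or 30 + 25 mg/kg combined, given i.p. twice weekly. Mice were killed on day 30; tumor weighed, effusion volume measured. Medians (ranges), Mann-Whitney; survival by Kaplan-Meier/log-rank.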

[11] = Side effects in EHMES-10 cell-bearing SCID mice; format: in vivo; conditions: day 30, median (range)
[12] = system: EHMES-10 cells; format: in vivo, SCID mice; conditions: thoracic tumors, day 30; for expression of p27kip1 and 89 kDa cleaved PARP (western blot of tumors): 30 mg/kg U0126, 25 mg/kg LY294002 or combination
In short: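 Thoracic tumors were excised on day 30 from SCID mice given i.p. test compounds twice weekly in 40% DMSO/PBS. Paraffin sections were immunostained for phospho-ERK1/2, phospho-Akt and p27kip1 (Envision method, Fuchsin+ chromogen). Tumor homogenates were lysed in Tris/NaCl/Triton/NaF/Na3VO4 buffer, cleared at 15,000 × g, separated on 7.5–15% gels and immunoblotted.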

[13] = cited from earlier work
[14] = 30 mg/kg U0126, alone or with 25 mg/kg LY294002
[15] = 25 mg/kg LY294002, alone or with 30 mg/kg U0126

## O=C(NOCC1CC1)c1ccc(F)c(F)c1Nc1ccc(I)cc1Cl [CI-1040]
[1]
  toxicities in patients: mild or moderate toxicities

## N#CC(=C(/N)Sc1ccccc1N)/C(C#N)=C(/N)Sc1ccccc1N [U0126]
[2]; WST-1 assay
  IC50: 66.8 µM
[3]; WST-1 assay
  IC50: 39 µM
[4]
  percentage of cells in sub-G1 phase compared to control: significantly increased
  G1-phase population compared to control: significantly increased
[5]
  percentage of cells in sub-G1 phase compared to control: significantly increased
  G1-phase population compared to control: significantly increased
[6]
  apoptosis by DNA fragmentation analysis: induced apoptosis
[7]
  apoptosis by DNA fragmentation analysis: induced apoptosis
[8]
  HIF1α and VEGF expression: decreased
  cyclin D1 expression: decrease
  level of 89 kDa cleaved PARP: increased
  levels of phospho-Bad and procaspase 3: decreased
  phosphorylation of ERK1/2 and p90RSK: blocked
[9]
  cyclin D1 expression: decrease
  level of 89 kDa cleaved PARP: increased
  levels of phospho-Bad and procaspase 3: decreased
[10]; 30 mg/kg i.p. twice a week
  survival time compared to control group: significantly prolonged
[10]; 30 mg/kg i.p. twice/week
  Pleural effusion Incidence: 1/5
  Thoracic tumor Incidence: 4/5
  Pleural effusion Volume: 0 (0–100)^a μl
  Thoracic tumor Weight: 31.3 (0–59.2)^a mg
[10]; 40 mg/kg i.p. twice a week
  survival time compared to control group: significantly prolonged
[10]; 40 mg/kg i.p. twice/week
  Pleural effusion Incidence: 0/5
  Thoracic tumor Incidence: 3/5
  Pleural effusion Volume: 0 (−)^a μl
  Thoracic tumor Weight: 14.6 (0–191.3)^a mg
[11]; 30 mg/kg i.p. twice/week
  ALT: 30 (20–60) IU/l
  AST: 48 (44–64) IU/l
  BUN: 22.2 (15.4–24.0) mg/dl
  Cre: 0.10 (0.08–0.15) mg/dl
  TP (serum total protein): 4.3 (4.0–5.0) g/dl
  Weight (body weight): 24.1 (23.5–27.2) g
[11]; 40 mg/kg i.p. twice/week
  ALT: 45 (31–80) IU/l
  AST: 75 (53–111) IU/l
  BUN: 19.1 (15.3–22.1) mg/dl
  Cre: 0.07 (0.05–0.12)^a mg/dl
  TP (serum total protein): 5.0 (4.4–6.6) g/dl
  Weight (body weight): 24.9 (23.3–25.9) g
[12]
  expression of p27kip1 and 89 kDa cleaved PARP (western blot of tumors): increased
[12]; [14]
  ERK1/2 phosphorylation (western blot of tumors): inhibited
  phospho-ERK1/2-positive tumor cells (immunohistochemistry): reduced

## O=c1cc(N2CCOCC2)oc2c(-c3ccccc3)cccc12 [LY294002]
[2]; Homo sapiens
  IC50: 20.7 µM
[3]; Homo sapiens, MSTO-211H
  IC50: 29.9 µM
[4]
  percentage of cells in sub-G1 phase compared to control: significantly increased
  G1-phase population compared to control: significantly increased
[5]
  percentage of cells in sub-G1 phase compared to control: significantly increased
  G1-phase population compared to control: significantly increased
[6]
  apoptosis by DNA fragmentation analysis: induced apoptosis
[7]
  apoptosis by DNA fragmentation analysis: induced apoptosis
[8]
  HIF1α and VEGF expression: inhibited
  cyclin D1 expression: decrease
  level of 89 kDa cleaved PARP: increased
  levels of phospho-Bad and procaspase 3: decreased
  phosphorylation of Akt, p70S6K, S6 and GSK3β: suppressed
[9]
  level of 89 kDa cleaved PARP: increased
  levels of phospho-Bad and procaspase 3: decreased
[10]; 25 mg/kg i.p. twice/week
  Pleural effusion Incidence: 1/5
  Thoracic tumor Incidence: 3/5
  Pleural effusion Volume: 0 (0–10)^a μl
  Thoracic tumor Weight: 69.1 (0–481.6)^a mg
[10]; 50 mg/kg i.p. twice a week
  survival time compared to control group: significantly prolonged
[10]; 50 mg/kg i.p. twice/week
  Pleural effusion Incidence: 0/5
  Thoracic tumor Incidence: 2/5
  Pleural effusion Volume: 0 (−)^a μl
  Thoracic tumor Weight: 0 (0–41)^a mg
[11]; 25 mg/kg i.p. twice/week
  ALT: 19 (15–72) IU/l
  AST: 46 (37–117) IU/l
  BUN: 20.2 (17.9–23.0) mg/dl
  Cre: 0.11 (0.06–0.20) mg/dl
  TP (serum total protein): 4.3 (3.9–5.6) g/dl
  Weight (body weight): 25.4 (24.4–26.3) g
[11]; 50 mg/kg i.p. twice/week
  ALT: 25 (16–42) IU/l
  AST: 51 (46–92) IU/l
  BUN: 21.0 (16.4–23.2) mg/dl
  Cre: 0.09 (0.07–0.12)^a mg/dl
  TP (serum total protein): 4.4 (3.9–5.6) g/dl
  Weight (body weight): 24.4 (22.7–26.3) g
[12]; [15]
  Akt phosphorylation (western blot of tumors): inhibited
  phospho-Akt-positive tumor cells (immunohistochemistry): reduced
[12]
  expression of p27kip1 and 89 kDa cleaved PARP (western blot of tumors): increased
[13]; administration reduced to three days per week
  side effects: side effects were not shown
[13]; daily intraperitoneal 100 mg/kg, mice with ovarian cancer
  side effects: body weight loss and dry skin
